According to paper PMC10568961 (Research in Pharmaceutical Sciences, 2023):
In brackets after ≈: the same amount, converted by molar mass. Where two headings read alike, the source gives them in different places. Marks after values point to notes of the source that are not given here.

Legend:
A549 cells [1] = assay: Scratch assay of cell migration; format: cell-based, human
Outline: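 A549 monolayers were grown to 90–100% confluence in 24 h, scratched with a pipette tip and washed with PBS; initial gap width was measured at ×400. Cells were then kept in serum-free medium with test compound (0–150 μg/mL) or cisplatin (1 μg/mL) at 37 °C, 5% CO2. Gap widths were read by phase-contrast at each time point to 72 h, giving % wound closure. Three repeats.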

A549 cells [2] = assay: Matrigel invasion assay; format: cell-based, human
Outline: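 Matrigel was diluted in cold serum-free medium and gelled overnight at 37 °C in Transwell upper chambers. A549 cells were added in serum-free medium with test compound (0–150 μg/mL) or cisplatin (1 μg/mL), with 10% FBS below as chemoattractant, for 24 and 48 h at 37 °C. Invaded cells were fixed (3.7% paraformaldehyde, methanol), stained with crystal violet and counted in five fields. % invasion was set against uncoated membrane. Three repeats.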

[3] = tested on: MRC-5 (human lung fibroblast) cells; assay: MTS cell viability assay, MRC-5 cells; format: cell-based
[4] = tested on: MRC-5 (human lung fibroblast) cells; assay: Trypan blue dye exclusion assay, MRC-5 cells; format: cell-based
Outline: (§1)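 Cells were seeded at 5,000/well for 24 h: MRC-5 in EMEM and A549 in F-12K, each with 10% FBS. They were then given test compound (50, 100, 150 μg/mL), cisplatin (0.5, 1, 2 μg/mL) or 0.5% DMSO control for 24–72 h at 37 °C, 5% CO2. After trypsinisation, viable cells were counted by trypan blue exclusion on a hemocytometer (quadruplicate wells). IC50 came from growth curves. At least three repeats.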

[5] = tested on: A549 (human lung carcinoma) cells; assay: Trypan blue dye exclusion assay, A549 cells; format: cell-based
Outline: as §1

[6] = MTS cell viability assay, MRC-5 cells; format: cell-based, human; conditions: human, MRC-5 lung fibroblast cells
[7] = tested on: A549 (human lung carcinoma) cells; assay: MTS cell viability assay, A549 cells; format: cell-based; conditions: for viability at 50 µg/mL / viability at 100 µg/mL / viability at 150 µg/mL: read-out: Cell viability (%)

Structure (SMILES): N.N.[Cl][Pt][Cl] [DDP, cis-diamminedichloroplatinum II]
- Gap closure (%) (A549 cells [1]; A549, 0.5 μg/mL, 0 h): 0%
- Gap closure (%) (A549 cells [1]; A549, 0.5 μg/mL, 24 h): 3.09 ± 0.25^a,b %
- Gap closure (%) (A549 cells [1]; A549, 0.5 μg/mL, 48 h): 4.36 ± 0.60^a %
- Gap closure (%) (A549 cells [1]; A549, 0.5 μg/mL, 72 h): 4.77 ± 0.19^a %
- Gap closure (%) (A549 cells [1]; A549, 1 μg/mL, 0 h): 0%
- Gap closure (%) (A549 cells [1]; A549, 1 μg/mL, 24 h): 2.52 ± 0.16^a,b %
- Gap closure (%) (A549 cells [1]; A549, 1 μg/mL, 48 h): 3.18 ± 0.04^a,b %
- Gap closure (%) (A549 cells [1]; A549, 1 μg/mL, 72 h): 3.55 ± 0.42^a %
- Gap closure (%) (A549 cells [1]; A549, 2 μg/mL, 0 h): 0%
- Gap closure (%) (A549 cells [1]; A549, 2 μg/mL, 24 h): 2.38 ± 0.06^a,b %
- Gap closure (%) (A549 cells [1]; A549, 2 μg/mL, 48 h): 2.92 ± 0.04^a,b %
- Gap closure (%) (A549 cells [1]; A549, 2 μg/mL, 72 h): 3.53 ± 0.16^a,b %
- Invasion (%) (A549 cells [2]; A549, 0.5 μg/mL, 24 h): 29.01 ± 4.99^a,b %
- Invasion (%) (A549 cells [2]; A549, 0.5 μg/mL, 48 h): 18.62 ± 3.11^a,b %
- Invasion (%) (A549 cells [2]; A549, 1 μg/mL, 24 h): 26.12 ± 4.22^a,b %
- Invasion (%) (A549 cells [2]; A549, 1 μg/mL, 48 h): 16.13 ± 2.66^a,b %
- Invasion (%) (A549 cells [2]; A549, 2 μg/mL, 24 h): 20.91 ± 2.05^a,b %
- Invasion (%) (A549 cells [2]; A549, 2 μg/mL, 48 h): 14.42 ± 1.57^a,b %
- IC50 values, MRC-5 cells ([3]; MTS assay, 72-h): > 2 µg/mL
- Number of cells ([4]; MRC-5, 0.5 μg/mL, 24 h): 13,900 ± 302^b
- Number of cells ([4]; MRC-5, 0.5 μg/mL, 48 h): 15,666 ± 418^a,b
- Number of cells ([4]; MRC-5, 0.5 μg/mL, 72 h): 21,100 ± 488^a,b
- Number of cells ([4]; MRC-5, 1 μg/mL, 24 h): 13,516 ± 414
- Number of cells ([4]; MRC-5, 1 μg/mL, 48 h): 15,400 ± 347^a,b
- Number of cells ([4]; MRC-5, 1 μg/mL, 72 h): 20,500 ± 465^a,b
- Number of cells ([4]; MRC-5, 2 μg/mL, 24 h): 12,933 ± 396^a
- Number of cells ([4]; MRC-5, 2 μg/mL, 48 h): 14,933 ± 292^b
- Number of cells ([4]; MRC-5, 2 μg/mL, 72 h): 19,666 ± 389^a,b
- Number of cells ([5]; A549, 0.5 μg/mL, 24 h): 14,000± 310^a,b
- Number of cells ([5]; A549, 0.5 μg/mL, 48 h): 14,050 ± 523^a,b
- Number of cells ([5]; A549, 0.5 μg/mL, 72 h): 16,666 ± 420^b
- Number of cells ([5]; A549, 1 μg/mL, 24 h): 11,250± 545^a,b
- Number of cells ([5]; A549, 1 μg/mL, 48 h): 11,616 ± 590^a,b
- Number of cells ([5]; A549, 1 μg/mL, 72 h): 12,833 ± 564^a,b
- Number of cells ([5]; A549, 2 μg/mL, 24 h): 8,583± 589^a,b
- Number of cells ([5]; A549, 2 μg/mL, 48 h): 9,833 ± 650^a,b
- Number of cells ([5]; A549, 2 μg/mL, 72 h): 8,983 ± 310^a,b

Structure (SMILES): COc1ccc(-c2cc(=O)c3c(O)cc(O[C@@H]4O[C@H](CO[C@@H]5O[C@@H](C)[C@H](O)[C@@H](O)[C@H]5O)[C@@H](O)[C@H](O)[C@H]4O)cc3o2)cc1O [Diosmin, diosmin]
- Gap closure (%) (A549 cells [1]; A549, 50 μg/mL, 0 h): 0%
- Gap closure (%) (A549 cells [1]; A549, 50 μg/mL, 24 h): 4.88 ± 0.82^a %
- Gap closure (%) (A549 cells [1]; A549, 50 μg/mL, 48 h): 7.58 ± 1.07^a,b %
- Gap closure (%) (A549 cells [1]; A549, 50 μg/mL, 72 h): 10.82 ± 1.10^b %
- Gap closure (%) (A549 cells [1]; A549, 100 μg/mL, 0 h): 0%
- Gap closure (%) (A549 cells [1]; A549, 100 μg/mL, 24 h): 3.97 ± 0.26^a %
- Gap closure (%) (A549 cells [1]; A549, 100 μg/mL, 48 h): 6.08 ± 0.87^a %
- Gap closure (%) (A549 cells [1]; A549, 100 μg/mL, 72 h): 8.24 ± 0.67^a,b %
- Gap closure (%) (A549 cells [1]; A549, 150 μg/mL, 0 h): 0%
- Gap closure (%) (A549 cells [1]; A549, 150 μg/mL, 24 h): 3.32 ± 0.19^a,b %
- Gap closure (%) (A549 cells [1]; A549, 150 μg/mL, 48 h): 5.32 ± 0.64^a %
- Gap closure (%) (A549 cells [1]; A549, 150 μg/mL, 72 h): 6.84 ± 0.55^a,b %
- Invasion (%) (A549 cells [2]; A549, 50 μg/mL, 24 h): 43.51 ± 2.39^a,b %
- Invasion (%) (A549 cells [2]; A549, 50 μg/mL, 48 h): 38.05 ± 5.14^a,b %
- Invasion (%) (A549 cells [2]; A549, 100 μg/mL, 24 h): 38.60 ± 3.31^a,b %
- Invasion (%) (A549 cells [2]; A549, 100 μg/mL, 48 h): 31.39 ± 2.71^a,b %
- Invasion (%) (A549 cells [2]; A549, 150 μg/mL, 24 h): 34.79 ± 3.59^a,b %
- Invasion (%) (A549 cells [2]; A549, 150 μg/mL, 48 h): 27.60 ± 1.62^a,b %
- Invasion (%) (A549 cells [2]; A549, 150 μg/mL, 48 h, listed as diosmin): 27.60 ± 1.62%
- viability at 24 h, 50 μg/mL [6]: 80.9 ± 8.46%
- viability at 24 h, 100 μg/mL [6]: 54.7 ± 7.45%
- viability at 24 h, 150 μg/mL [6]: 44.9 ± 5.58%
- viability at 48 h, 50 μg/mL [6]: 78 ± 9.3%
- viability at 48 h, 100 μg/mL [6]: 53.9 ± 9.19%
- viability at 48 h, 150 μg/mL [6]: 47.5 ± 2.05%
- viability at 72 h, 50 μg/mL [6]: 86.7 ± 1.38%
- viability at 72 h, 100 μg/mL [6]: 71 ± 9.54%
- viability at 72 h, 150 μg/mL [6]: 49.9 ± 8.02%
- IC50 ([3]; Homo sapiens, MRC5, 72 h, read-out: IC50 values, MRC-5 cells): 150 ± 6.32 µg/mL (≈ 246 µM)
- IC50 ([4]; Homo sapiens, MRC5, 72 h, read-out: IC50 value, MRC-5 cells): > 150 µg/mL
- Number of cells ([4]; MRC-5, 50 μg/mL, 24 h): 11,666± 387^a,b
- Number of cells ([4]; MRC-5, 50 μg/mL, 48 h): 14,583 ± 489^b
- Number of cells ([4]; MRC-5, 50 μg/mL, 72 h): 19,583 ± 405^a,b
- Number of cells ([4]; MRC-5, 100 μg/mL, 24 h): 9,583 ± 463^a,b
- Number of cells ([4]; MRC-5, 100 μg/mL, 48 h): 12,083 ± 723^a
- Number of cells ([4]; MRC-5, 100 μg/mL, 72 h): 17,500 ± 456^a,b
- Number of cells ([4]; MRC-5, 150 μg/mL, 24 h): 6,666± 709^a,b
- Number of cells ([4]; MRC-5, 150 μg/mL, 48 h): 10,000 ± 630^a,b
- Number of cells ([4]; MRC-5, 150 μg/mL, 72 h): 15,833 ± 544^a,b
- viability at 50 µg/mL ([7]; A549, 24 h): 72.3 ± 3.23%
- viability at 100 µg/mL ([7]; A549, 24 h): 61.6 ± 4.07%
- viability at 150 µg/mL ([7]; A549, 24 h): 45.6 ± 4.59%
- viability at 50 µg/mL ([7]; A549, 48 h): 71.1 ± 1.37%
- viability at 100 µg/mL ([7]; A549, 48 h): 57.6 ± 5.15%
- viability at 150 µg/mL ([7]; A549, 48 h): 47.3 ± 6.78%
- viability at 50 µg/mL ([7]; A549, 72 h): 54.9 ± 3.43%
- viability at 100 µg/mL ([7]; A549, 72 h): 50.7 ± 1.19%
- viability at 150 µg/mL ([7]; A549, 72 h): 35.6 ± 5.95%
- IC50 ([7]; A549, 72 h, read-out: IC50 values, A549 cells): 106 ± 3.52 µg/mL (≈ 175 µM)
- Number of cells ([5]; A549, 50 μg/mL, 24 h): 13,333± 444^a,b
- Number of cells ([5]; A549, 50 μg/mL, 48 h): 18,333 ± 510^b
- Number of cells ([5]; A549, 50 μg/mL, 72 h): 26,250 ± 392^a,b
- Number of cells ([5]; A549, 100 μg/mL, 24 h): 10,833± 487^a,b
- Number of cells ([5]; A549, 100 μg/mL, 48 h): 13,750 ± 538^a,b
- Number of cells ([5]; A549, 100 μg/mL, 72 h): 18,750 ± 426^a,b
- Number of cells ([5]; A549, 150 μg/mL, 24 h): 6,666± 539^a,b
- Number of cells ([5]; A549, 150 μg/mL, 48 h): 8,750 ± 572^a,b
- Number of cells ([5]; A549, 150 μg/mL, 72 h): 11,250 ± 559^a,b
- IC50 ([5]; Homo sapiens, A549, 72 h, read-out: IC50 values, A549 cells): 97.7 ± 4.23 µg/mL (≈ 160 µM)
